Laboratory results published in ChEMBL document CHEMBL1833814 (Bioorg Med Chem Lett, 2011).
Converted amounts (≈) assume the structure as drawn. One block for each compound: values may come before it.

Columns and labels:
Fatty acid synthase [1] = biological target: Fatty acid synthase (Homo sapiens, UniProt P49327); assay: Inhibition of human FAS assessed as synthesis of long chain fatty acids from malonyl CoA after 60 mins by fluorescence assay
Method in brief: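 FAS enzyme prepared from HeLa cells, in enzyme buffer (20 mM K phosphate, 1 mM EDTA, 1 mM DTT, 5% glycerol, pH 7.4). It was preincubated 60 min at 37 °C with compound (0.1% DMSO), 326 µM NADPH and 60 µM acetyl CoA in 100 mM K phosphate, 1 mM EDTA, 1 mM DTT, pH 7.0. The reaction was started with 200 µM malonyl CoA. NADPH consumption was read at 340 nm over 10 min, and the slope (Vmax) was taken.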

[2] = biological target: Adenosine receptor A1 (Homo sapiens) (UniProt P30542); assay: Binding affinity to human adenosine A1 receptor at 10 uM by radioligand binding assay
Rattus norvegicus [3] = species: Rattus norvegicus; assay: Binding affinity to rat rolipram binding site at 10 uM by radioligand binding assay
[4] = Volume of distribution at steady state in iv dosed Han/Wistar rat; type: ADME, organism-based; conditions: in vivo, read-out: Vdss
Method in brief: (§1)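 Male Han/Wistar rats were dosed intravenously.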

Rattus norvegicus [5] = species: Rattus norvegicus; assay: Binding affinity to rat GABA-A receptor at 10 uM by radioligand binding assay
[6] = biological target: Alpha-2A adrenergic receptor (Homo sapiens) (UniProt P08913); assay: Binding affinity to human adrenergic alpha2A receptor at 10 uM by radioligand binding assay
Alpha-2A adrenergic receptor (Homo sapiens), sequence (P08913 whole entry): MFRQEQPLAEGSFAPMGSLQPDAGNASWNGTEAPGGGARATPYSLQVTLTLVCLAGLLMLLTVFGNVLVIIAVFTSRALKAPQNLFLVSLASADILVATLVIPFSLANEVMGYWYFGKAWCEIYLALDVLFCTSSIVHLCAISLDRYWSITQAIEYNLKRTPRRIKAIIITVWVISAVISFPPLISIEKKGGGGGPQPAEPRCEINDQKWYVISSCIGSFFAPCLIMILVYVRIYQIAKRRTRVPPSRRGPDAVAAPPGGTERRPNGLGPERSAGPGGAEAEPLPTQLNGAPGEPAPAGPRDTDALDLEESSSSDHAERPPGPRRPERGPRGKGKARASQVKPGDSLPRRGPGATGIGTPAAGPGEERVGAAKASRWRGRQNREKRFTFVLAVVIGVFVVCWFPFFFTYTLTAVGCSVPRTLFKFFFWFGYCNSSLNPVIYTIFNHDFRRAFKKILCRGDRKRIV

[7] = Plasma protein binding in rat; type: ADME, cell-free; conditions: read-out: PPB (converted)
[8] = Drug level in Han/Wistar rat cerebrospinal fluid at 4 mg/kg, po after 2 hrs; type: ADME, organism-based; design: dose 4 mg/kg, route oral; conditions: read-out: Drug uptake
Method in brief: (§2)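 Male Han/Wistar rats were dosed orally. Compound levels were measured in plasma, and in brain and CSF at 2 h.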

[9] = biological target: Pyroglutamylated RF-amide peptide receptor (Homo sapiens) (UniProt Q96P65); assay: Binding affinity to human GPR103 receptor at 10 uM by radioligand binding assay
[10] = Tmax in Han/Wistar rat at 4 mg/kg, po; type: ADME, organism-based; design: dose 4 mg/kg, route oral; conditions: in vivo; method in brief: as §2
[11] = Permeability across human Caco2 cells; type: ADME, cell-based; conditions: Caco-2, read-out: permeability
Rattus norvegicus [12] = species: Rattus norvegicus; assay: Binding affinity to rat sodium channel site 2 at 10 uM by radioligand binding assay
[13] = biological target: Histamine H1 receptor (Homo sapiens) (UniProt P35367); assay: Binding affinity to human histamine H1 receptor at 10 uM by radioligand binding assay
[14] = biological target: Prostaglandin E2 receptor EP4 subtype (Homo sapiens) (UniProt P35408); assay: Binding affinity to human EP4 receptor at 10 uM by radioligand binding assay
[15] = Cmax in Han/Wistar rat at 4 mg/kg, po; type: ADME, organism-based; design: dose 4 mg/kg, route oral; conditions: in vivo; method in brief: as §2
[16] = Drug level in Han/Wistar rat brain at 4 mg/kg, po after 2 hrs; type: ADME, organism-based; design: dose 4 mg/kg, route oral; conditions: read-out: Drug uptake; method in brief: as §2
hERG (KCNH2) = hERG (KCNH2) (Homo sapiens, UniProt Q12809); assay: Binding affinity to human ERG at 10 uM by radioligand binding assay
[17] = Half life in Han/Wistar rat at 4 mg/kg, po; type: ADME, organism-based; design: dose 4 mg/kg, route oral; conditions: in vivo; method in brief: as §2
Cytochrome P450 1A2 = Cytochrome P450 1A2 (Homo sapiens, UniProt P05177); assay: Inhibition of human CYP1A2; type: ADME
[18] = biological target: Acetylcholine receptor subunit alpha (Homo sapiens) (UniProt P02708); assay: Binding affinity to human bungrotoxin binding site of nicotinic acetylcholine receptor alpha1 at 10 uM by radioligand binding assay
[19] = biological target: Alpha-1A adrenergic receptor (Rattus norvegicus) (UniProt P43140); assay: Binding affinity to rat adrenergic alpha1A receptor at 10 uM by radioligand binding assay
[20] = biological target: D(1A) dopamine receptor (Homo sapiens) (UniProt P21728); assay: Binding affinity to human dopamine D1 receptor at 10 uM by radioligand binding assay
[21] = AUC (0 to infinity) in Han/Wistar rat at 4 mg/kg, po; type: ADME, organism-based; design: time infinity, dose 4 mg/kg, route oral; conditions: plasma; method in brief: as §2
Rattus norvegicus [22] = species: Rattus norvegicus; assay: Binding affinity to rat central imidazoline I2 receptor at 10 uM by radioligand binding assay
Rattus norvegicus [23] = species: Rattus norvegicus; assay: Binding affinity to rat dihydropyridine binding site of calcium channel L-type at 10 uM by radioligand binding assay
[24] = biological target: Muscarinic acetylcholine receptor M3 (Homo sapiens) (UniProt P20309); assay: Binding affinity to human muscarinic M3 receptor at 10 uM by radioligand binding assay
[25] = biological target: Mu-type opioid receptor (Homo sapiens) (UniProt P35372); assay: Binding affinity to human MOP receptor at 10 uM by radioligand binding assay
Homo sapiens = species: Homo sapiens; assay: Liver blood flow human; type: ADME, organism-based
Rattus norvegicus [26] = species: Rattus norvegicus; assay: Binding affinity to rat ATP-sensitive potassium channel at 10 uM by radioligand binding assay
Liver microsomes [27] = assay: Metabolic stability in rat liver microsomes; type: ADME, Microsome
[28] = biological target: Sigma non-opioid intracellular receptor 1 (Homo sapiens) (UniProt Q99720); assay: Binding affinity to human sigma 1 receptor at 10 uM by radioligand binding assay
Sigma non-opioid intracellular receptor 1 (Homo sapiens), sequence (Q99720 whole entry): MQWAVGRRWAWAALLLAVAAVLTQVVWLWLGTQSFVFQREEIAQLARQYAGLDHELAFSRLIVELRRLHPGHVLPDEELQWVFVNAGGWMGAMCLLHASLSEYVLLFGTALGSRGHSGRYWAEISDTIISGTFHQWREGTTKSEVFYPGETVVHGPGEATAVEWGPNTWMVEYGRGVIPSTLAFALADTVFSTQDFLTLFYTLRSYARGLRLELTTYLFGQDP

[29] = biological target: Beta-2 adrenergic receptor (Homo sapiens) (UniProt P07550); assay: Binding affinity to human adrenergic beta2 receptor at 10 uM by radioligand binding assay
Beta-2 adrenergic receptor (Homo sapiens), sequence (P07550 whole entry, looked up): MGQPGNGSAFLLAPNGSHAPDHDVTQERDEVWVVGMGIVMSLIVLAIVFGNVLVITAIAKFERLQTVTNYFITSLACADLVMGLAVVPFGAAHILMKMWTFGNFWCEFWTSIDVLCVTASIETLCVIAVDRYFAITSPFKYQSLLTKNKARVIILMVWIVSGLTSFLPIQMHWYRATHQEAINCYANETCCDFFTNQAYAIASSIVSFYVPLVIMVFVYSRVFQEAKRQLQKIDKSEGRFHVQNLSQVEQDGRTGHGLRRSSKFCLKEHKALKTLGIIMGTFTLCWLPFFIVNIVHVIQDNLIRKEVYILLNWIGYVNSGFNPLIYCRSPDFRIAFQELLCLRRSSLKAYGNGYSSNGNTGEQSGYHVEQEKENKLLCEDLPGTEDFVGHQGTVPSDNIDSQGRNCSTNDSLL

Rattus norvegicus [30] = species: Rattus norvegicus; assay: Binding affinity to rat agonist site of GABA-A receptor at 10 uM by radioligand binding assay
[31] = Aqueous solubility of compound at pH 7.4; type: physicochemical; conditions: buffer
[32] = biological target: D(2) dopamine receptor (Homo sapiens) (UniProt P14416); assay: Binding affinity to human dopamine D2short receptor at 10 uM by radioligand binding assay
[33] = Oral bioavailability in Han/Wistar rat at 4 mg/kg; type: ADME, organism-based; conditions: in vivo; method in brief: as §2
[34] = biological target: Alpha-1B adrenergic receptor (Rattus norvegicus) (UniProt P15823); assay: Binding affinity to rat adrenergic Alpha-1B receptor at 10 uM by radioligand binding assay
Fatty acid synthase [35] = biological target: Fatty acid synthase (Mus musculus, UniProt P19096); assay: Inhibition of FAS in mouse N42 cells assessed as [14C]-acetate incorporation after 4 hrs by scintillation counting; type: cell-based
Method in brief: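 Immortalized clonal neuronal mouse hypothalamic N-42 cells were exposed to compound for 60 min at 37 °C, then to 14C-acetate (10^6 dpm) for 4 h at 37 °C. Lipids were extracted with chloroform/methanol and the lower phase was evaporated. Incorporated radioactivity was measured by scintillation counting.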

Rattus norvegicus [36] = species: Rattus norvegicus; assay: Binding affinity to rat sigma 2 receptor at 10 uM by radioligand binding assay
[37] = biological target: Glutamate NMDA receptor (Rattus norvegicus) (UniProt P35439+Q00959+Q00960+Q00961+Q62645+Q8VHN2+Q9R1M7); assay: Binding affinity to rat NMDA receptor at 10 uM by radioligand binding assay; type: protein-complex assay
Cytochrome P450 2C9 = Cytochrome P450 2C9 (Homo sapiens, UniProt P11712); assay: Inhibition of human CYP2C9; type: ADME
Cytochrome P450 2D6 = Cytochrome P450 2D6 (Homo sapiens, UniProt P10635); assay: Inhibition of human CYP2D6; type: ADME
U937 (Homo sapiens) = assay: Cytotoxicity against human U937 cells up to 30 uM by LDH release assay
[38] = biological target: Adenosine receptor A2a (Homo sapiens) (UniProt P29274); assay: Binding affinity to human adenosine A2A receptor at 10 uM by radioligand binding assay
Adenosine receptor A2a (Homo sapiens), sequence (P29274 whole entry): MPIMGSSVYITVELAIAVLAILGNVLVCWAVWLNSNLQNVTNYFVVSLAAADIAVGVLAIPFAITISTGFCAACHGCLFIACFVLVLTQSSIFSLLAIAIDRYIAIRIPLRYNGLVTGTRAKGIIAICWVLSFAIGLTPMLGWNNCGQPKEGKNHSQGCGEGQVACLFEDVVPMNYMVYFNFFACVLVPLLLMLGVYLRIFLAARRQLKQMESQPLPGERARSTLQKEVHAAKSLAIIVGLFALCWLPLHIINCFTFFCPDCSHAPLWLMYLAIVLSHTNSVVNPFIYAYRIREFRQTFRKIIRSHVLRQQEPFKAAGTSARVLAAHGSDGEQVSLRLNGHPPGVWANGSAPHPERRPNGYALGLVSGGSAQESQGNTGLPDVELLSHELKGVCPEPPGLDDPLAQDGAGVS

[39] = biological target: Beta-1 adrenergic receptor (Homo sapiens) (UniProt P08588); assay: Binding affinity to human beta1 adrenergic receptor at 10 uM by radioligand binding assay
Cytochrome P450 2C19 = Cytochrome P450 2C19 (Homo sapiens, UniProt P33261); assay: Inhibition of human CYP2C19; type: ADME
Cytochrome P450 2C19, sequence (P33261 whole entry): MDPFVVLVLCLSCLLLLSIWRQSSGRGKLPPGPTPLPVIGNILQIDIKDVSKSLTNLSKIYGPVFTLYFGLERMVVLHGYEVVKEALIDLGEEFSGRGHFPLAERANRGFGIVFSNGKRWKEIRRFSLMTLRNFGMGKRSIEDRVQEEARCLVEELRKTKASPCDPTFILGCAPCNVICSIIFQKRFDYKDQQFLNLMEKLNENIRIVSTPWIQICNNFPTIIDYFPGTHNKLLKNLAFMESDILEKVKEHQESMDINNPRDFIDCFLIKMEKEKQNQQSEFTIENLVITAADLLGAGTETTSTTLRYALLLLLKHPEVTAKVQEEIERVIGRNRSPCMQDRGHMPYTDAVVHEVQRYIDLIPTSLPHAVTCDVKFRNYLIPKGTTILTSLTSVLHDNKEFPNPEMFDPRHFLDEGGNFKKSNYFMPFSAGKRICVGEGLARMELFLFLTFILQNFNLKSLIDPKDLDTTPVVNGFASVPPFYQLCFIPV

[40] = biological target: Muscarinic acetylcholine receptor M2 (Homo sapiens) (UniProt P08172); assay: Binding affinity to human muscarinic M2 receptor at 10 uM by radioligand binding assay
Muscarinic acetylcholine receptor M2 (Homo sapiens), sequence (P08172 whole entry): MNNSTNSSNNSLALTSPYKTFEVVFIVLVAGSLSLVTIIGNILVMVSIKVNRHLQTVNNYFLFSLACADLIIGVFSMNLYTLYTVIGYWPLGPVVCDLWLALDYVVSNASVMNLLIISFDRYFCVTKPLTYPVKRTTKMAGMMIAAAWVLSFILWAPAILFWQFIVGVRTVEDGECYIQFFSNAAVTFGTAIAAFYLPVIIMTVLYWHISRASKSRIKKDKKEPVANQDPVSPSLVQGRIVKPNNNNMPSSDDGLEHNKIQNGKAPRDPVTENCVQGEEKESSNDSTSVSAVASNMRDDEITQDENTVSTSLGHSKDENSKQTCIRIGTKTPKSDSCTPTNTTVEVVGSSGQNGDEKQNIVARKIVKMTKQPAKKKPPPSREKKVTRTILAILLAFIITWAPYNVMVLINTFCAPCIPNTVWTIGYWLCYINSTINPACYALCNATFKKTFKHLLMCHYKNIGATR

Liver microsomes [41] = assay: Metabolic stability in human liver microsomes; type: ADME, Microsome
[42] = Clearance in iv dosed Han/Wistar rat; type: ADME, organism-based; conditions: in vivo; method in brief: as §1
Mus musculus = species: Mus musculus; assay: Binding affinity to mouse phorbol ester receptor at 10 uM by radioligand binding assay
[43] = biological target: Sodium-dependent noradrenaline transporter (Homo sapiens) (UniProt P23975); assay: Binding affinity to human NET at 10 uM by radioligand binding assay
Cytochrome P450 3A4 = Cytochrome P450 3A4 (Homo sapiens, UniProt P08684); assay: Inhibition of human CYP3A4; type: ADME
Rattus norvegicus [44] = species: Rattus norvegicus; assay: Liver blood flow rat; type: ADME, organism-based

Fatty acid synthase (Homo sapiens, UniProt P49327), sequence (P49327 whole entry): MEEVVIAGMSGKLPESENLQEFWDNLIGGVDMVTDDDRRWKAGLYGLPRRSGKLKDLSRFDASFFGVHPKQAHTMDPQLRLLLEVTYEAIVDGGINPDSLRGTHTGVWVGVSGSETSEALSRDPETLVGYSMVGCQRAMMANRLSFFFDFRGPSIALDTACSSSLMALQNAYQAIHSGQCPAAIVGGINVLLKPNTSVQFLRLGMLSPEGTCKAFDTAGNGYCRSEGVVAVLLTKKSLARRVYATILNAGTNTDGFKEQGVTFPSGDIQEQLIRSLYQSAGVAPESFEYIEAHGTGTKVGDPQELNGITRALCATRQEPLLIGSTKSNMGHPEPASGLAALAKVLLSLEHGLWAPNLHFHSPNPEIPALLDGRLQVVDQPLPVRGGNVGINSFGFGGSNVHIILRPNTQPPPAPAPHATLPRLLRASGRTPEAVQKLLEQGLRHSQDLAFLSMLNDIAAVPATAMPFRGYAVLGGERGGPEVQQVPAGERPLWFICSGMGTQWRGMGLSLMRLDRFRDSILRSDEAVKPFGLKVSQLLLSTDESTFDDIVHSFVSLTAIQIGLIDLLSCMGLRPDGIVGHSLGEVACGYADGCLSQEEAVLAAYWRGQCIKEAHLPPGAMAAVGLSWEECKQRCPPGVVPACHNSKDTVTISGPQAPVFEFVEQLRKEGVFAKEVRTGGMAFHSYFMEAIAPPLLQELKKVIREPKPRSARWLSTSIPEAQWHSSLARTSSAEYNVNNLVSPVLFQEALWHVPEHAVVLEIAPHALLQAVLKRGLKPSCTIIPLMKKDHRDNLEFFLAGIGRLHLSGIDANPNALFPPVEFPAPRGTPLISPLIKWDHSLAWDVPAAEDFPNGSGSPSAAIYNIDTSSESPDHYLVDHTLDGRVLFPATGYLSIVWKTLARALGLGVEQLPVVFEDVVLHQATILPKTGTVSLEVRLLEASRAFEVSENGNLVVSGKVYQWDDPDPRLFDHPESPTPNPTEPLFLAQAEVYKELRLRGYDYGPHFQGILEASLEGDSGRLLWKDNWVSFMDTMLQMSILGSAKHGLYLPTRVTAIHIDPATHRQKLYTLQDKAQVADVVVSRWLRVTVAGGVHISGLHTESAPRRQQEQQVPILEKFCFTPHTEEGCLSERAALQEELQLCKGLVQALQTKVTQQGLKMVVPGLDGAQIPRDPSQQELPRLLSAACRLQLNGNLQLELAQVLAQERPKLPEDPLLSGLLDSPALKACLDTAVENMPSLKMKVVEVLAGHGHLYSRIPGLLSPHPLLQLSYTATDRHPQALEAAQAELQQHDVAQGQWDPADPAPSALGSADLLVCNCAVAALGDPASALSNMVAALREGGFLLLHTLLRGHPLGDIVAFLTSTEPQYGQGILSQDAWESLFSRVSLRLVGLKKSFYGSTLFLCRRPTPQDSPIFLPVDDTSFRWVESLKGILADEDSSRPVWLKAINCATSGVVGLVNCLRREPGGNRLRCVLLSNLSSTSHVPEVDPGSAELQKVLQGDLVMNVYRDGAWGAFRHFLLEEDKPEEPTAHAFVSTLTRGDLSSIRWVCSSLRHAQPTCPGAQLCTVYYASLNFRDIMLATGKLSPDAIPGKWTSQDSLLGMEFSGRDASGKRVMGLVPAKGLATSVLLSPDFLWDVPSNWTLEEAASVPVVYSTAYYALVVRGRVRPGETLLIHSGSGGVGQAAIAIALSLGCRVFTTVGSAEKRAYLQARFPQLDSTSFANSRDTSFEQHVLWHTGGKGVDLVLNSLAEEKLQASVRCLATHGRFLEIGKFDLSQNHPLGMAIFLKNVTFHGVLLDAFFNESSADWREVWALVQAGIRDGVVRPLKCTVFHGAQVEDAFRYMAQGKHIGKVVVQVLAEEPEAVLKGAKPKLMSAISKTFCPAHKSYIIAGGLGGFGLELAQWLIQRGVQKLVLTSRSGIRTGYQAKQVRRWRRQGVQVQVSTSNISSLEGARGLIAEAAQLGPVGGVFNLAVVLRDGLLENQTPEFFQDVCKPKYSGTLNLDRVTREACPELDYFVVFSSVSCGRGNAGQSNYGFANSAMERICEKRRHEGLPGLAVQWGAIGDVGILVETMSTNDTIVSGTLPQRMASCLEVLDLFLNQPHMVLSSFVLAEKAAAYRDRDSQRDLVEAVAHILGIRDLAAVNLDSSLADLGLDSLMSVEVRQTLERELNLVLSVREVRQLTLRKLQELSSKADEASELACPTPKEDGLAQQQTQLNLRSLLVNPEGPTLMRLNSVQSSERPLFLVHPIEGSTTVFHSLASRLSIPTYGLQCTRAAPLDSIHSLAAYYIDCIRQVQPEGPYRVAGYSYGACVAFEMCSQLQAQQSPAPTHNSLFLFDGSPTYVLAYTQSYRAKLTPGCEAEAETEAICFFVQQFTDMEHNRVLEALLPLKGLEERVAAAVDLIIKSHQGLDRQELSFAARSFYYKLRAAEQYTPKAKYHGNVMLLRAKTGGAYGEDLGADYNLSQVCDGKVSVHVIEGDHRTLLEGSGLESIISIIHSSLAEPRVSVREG

- IC50 (Fatty acid synthase [1]): > 10000 nM
Compound: CC(=O)N[C@@H]1CC[C@H](C(=O)N(C)c2ccc(-c3ccccc3)cc2)C1

- IC50 (Fatty acid synthase [1]): 310 nM
Compound: CCC(=O)N[C@H]1CC[C@@H](C(=O)N(C)c2ccc(-c3nc4ccccc4n3C)cc2)C1

- IC50 (Fatty acid synthase [1]): 200 nM
Compound: CC(=O)N[C@H]1CC[C@@H](C(=O)N(C)c2ccc(-c3nc4ccccc4o3)cc2)C1

- IC50 (Fatty acid synthase [1]): 1500 nM
Compound: CCNC(=O)N[C@H]1CC[C@@H](C(=O)N(C)c2ccc(-c3ccccc3)cc2)C1

Compound: CCC(=O)N[C@H]1CC[C@@H](C(=O)N(C)c2ccc(-c3nc4ccccc4o3)cc2)C1 [BI 99179]
- inhibition [2]: -7%
- inhibition (Rattus norvegicus [3]): 17%
- Vd [4]: 1.6 L/kg
- inhibition (Rattus norvegicus [5]): 8%
- inhibition [6]: 2%
- fraction unbound [7]: 0.024
- IC50 (Fatty acid synthase [1]): 79 nM
- concentration at 2 h [8]: 50 nM
- inhibition [9]: -1%
- Tmax [10]: 0.5 h
- Papp [11]: 94 ×10⁻⁶ cm/s
- inhibition (Rattus norvegicus [12]): 1%
- inhibition [13]: 13%
- inhibition [14]: 9%
- Cmax [15]: 2110 nM
- concentration at 2 h [16]: 1300 nM
- inhibition at 10 µM (hERG (KCNH2)): -5%
- half-life [17]: 3 h
- IC50 (Cytochrome P450 1A2): > 10000 nM
- inhibition [18]: 9%
- inhibition [19]: 17%
- inhibition [20]: 7%
- AUC(0-inf) [21]: 9.35 µM·h
- inhibition (Rattus norvegicus [22]): 19%
- inhibition (Rattus norvegicus [23]): 7%
- inhibition [24]: -6%
- inhibition [25]: 0%
- QH (Homo sapiens): < 26%
- inhibition (Rattus norvegicus [26]): 12%
- Stability (Liver microsomes [27]): Stable
- inhibition [28]: -2%
- inhibition [29]: 0%
- inhibition (Rattus norvegicus [30]): 4%
- solubility [31]: 5 µg/mL (≈ 12.8 µM)
- inhibition [32]: 5%
- bioavailability [33]: 46%
- inhibition [34]: 4%
- IC50 (Fatty acid synthase [35]): 600 nM
- inhibition (Rattus norvegicus [36]): 13%
- inhibition [37]: -1%
- IC50 (Cytochrome P450 2C9): > 10000 nM
- IC50 (Cytochrome P450 2D6): > 10000 nM
- Activity (U937 (Homo sapiens)): Non-toxic
- inhibition [38]: 10%
- inhibition [39]: 4%
- IC50 (Cytochrome P450 2C19): > 10000 nM
- inhibition [40]: 10%
- Stability (Liver microsomes [41]): Stable
- clearance [42]: 8.2 mL/min/kg
- inhibition (Mus musculus): 6%
- inhibition [43]: 9%
- IC50 (Cytochrome P450 3A4): > 10000 nM
- QH (Rattus norvegicus [44]): < 27%

- IC50 (Fatty acid synthase [1]): 530 nM
Compound: CCNC(=O)N[C@H]1CC[C@@H](C(=O)N(C)c2ccc(-c3nc4ccccc4o3)cc2)C1
